Test results from ChEMBL document CHEMBL2163344, “Immunomodulatory properties of novel nucleotide oligomerization domain 2 (nod2) agonistic desmuramyldipeptides” (J Med Chem, 2012).
Active and inactive are the calls of the source. The rule behind the calls is not given here.

Columns and labels:
[1] = target: Toll-like receptor 3 (Homo sapiens) (UniProt O15455); assay: Agonist activity at human TLR3 expressed in Ramos blue cells assessed as stimulation of NF-kB/AP-1 activity at 20 uM incubated for 18 hrs using quanti blue assay based SEAP reporter gene assay; type: functional, cell-based
Sequence of Toll-like receptor 3 (Homo sapiens) (O15455 whole entry): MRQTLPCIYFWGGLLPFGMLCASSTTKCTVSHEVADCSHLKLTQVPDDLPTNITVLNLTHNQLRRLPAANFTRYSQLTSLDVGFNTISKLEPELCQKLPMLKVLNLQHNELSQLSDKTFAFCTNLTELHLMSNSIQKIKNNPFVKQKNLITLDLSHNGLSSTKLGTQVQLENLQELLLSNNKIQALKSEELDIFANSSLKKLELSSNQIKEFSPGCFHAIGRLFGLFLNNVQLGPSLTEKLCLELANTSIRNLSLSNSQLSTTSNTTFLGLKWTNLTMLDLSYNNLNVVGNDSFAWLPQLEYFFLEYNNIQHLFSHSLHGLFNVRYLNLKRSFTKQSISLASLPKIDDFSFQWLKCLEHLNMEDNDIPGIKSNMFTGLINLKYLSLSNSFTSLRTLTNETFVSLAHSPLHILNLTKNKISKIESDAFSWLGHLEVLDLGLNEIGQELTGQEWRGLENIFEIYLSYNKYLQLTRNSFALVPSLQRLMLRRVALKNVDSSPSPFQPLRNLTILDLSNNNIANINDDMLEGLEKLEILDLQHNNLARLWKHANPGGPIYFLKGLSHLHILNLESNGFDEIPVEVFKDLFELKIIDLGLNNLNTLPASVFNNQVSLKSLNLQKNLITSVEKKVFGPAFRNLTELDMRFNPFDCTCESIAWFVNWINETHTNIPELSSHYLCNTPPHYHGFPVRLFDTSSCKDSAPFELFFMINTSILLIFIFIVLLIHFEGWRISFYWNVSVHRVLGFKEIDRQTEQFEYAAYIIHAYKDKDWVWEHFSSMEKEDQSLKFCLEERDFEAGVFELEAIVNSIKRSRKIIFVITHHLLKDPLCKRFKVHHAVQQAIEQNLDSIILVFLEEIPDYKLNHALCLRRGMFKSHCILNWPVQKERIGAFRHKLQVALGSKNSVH
In short: (§1)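 Ramos-Blue control cells (TLR3/7/9 and Nod1, no Nod2; stable NF-κB/AP-1-inducible SEAP reporter) at 1 × 10^6 cells/mL, exposed 18 h to 20 μM compound. SEAP in supernatant read with QUANTI-Blue reagent (3 h, 37 °C), absorbance 640 nm; activity compared with untreated cells.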

[2] = system: PBMC; assay: Immunomodulatory activity in human PBMCs assessed as increase in PMA/ionomycin-induced IL10 release at 20 uM incubated for 18 hrs by multiplexed cytokine assay; type: functional, cell-based
[3] = system: PBMC; assay: Immunomodulatory activity in human PBMCs assessed as increase in PMA/ionomycin-induced IL6 release at 20 uM incubated for 18 hrs by multiplexed cytokine assay; type: functional, cell-based
In short: (§2)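 Ficoll-isolated human PBMC, 1 × 10^6 cells per well, treated with 20 μM compound (DMSO ≤0.1%) plus PMA 3.33 ng/mL and ionomycin 500 nM for 18 h at 37 °C, 5% CO2. Cell-free supernatant cytokines measured by CBA human inflammatory kit on a flow cytometer against recombinant standards. Reported as % of PMA/ionomycin-only release; duplicates, three experiments, three donors.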

[4] = target: T1, Toll-like receptor 9 (Homo sapiens) (UniProt Q9NR96); assay: Agonist activity at human TLR9 expressed in Ramos blue cells assessed as stimulation of NF-kB/AP-1 activity at 20 uM incubated for 18 hrs using quanti blue assay based SEAP reporter gene assay; type: functional, cell-based; in short: as §1
T1 sequence (whole entry): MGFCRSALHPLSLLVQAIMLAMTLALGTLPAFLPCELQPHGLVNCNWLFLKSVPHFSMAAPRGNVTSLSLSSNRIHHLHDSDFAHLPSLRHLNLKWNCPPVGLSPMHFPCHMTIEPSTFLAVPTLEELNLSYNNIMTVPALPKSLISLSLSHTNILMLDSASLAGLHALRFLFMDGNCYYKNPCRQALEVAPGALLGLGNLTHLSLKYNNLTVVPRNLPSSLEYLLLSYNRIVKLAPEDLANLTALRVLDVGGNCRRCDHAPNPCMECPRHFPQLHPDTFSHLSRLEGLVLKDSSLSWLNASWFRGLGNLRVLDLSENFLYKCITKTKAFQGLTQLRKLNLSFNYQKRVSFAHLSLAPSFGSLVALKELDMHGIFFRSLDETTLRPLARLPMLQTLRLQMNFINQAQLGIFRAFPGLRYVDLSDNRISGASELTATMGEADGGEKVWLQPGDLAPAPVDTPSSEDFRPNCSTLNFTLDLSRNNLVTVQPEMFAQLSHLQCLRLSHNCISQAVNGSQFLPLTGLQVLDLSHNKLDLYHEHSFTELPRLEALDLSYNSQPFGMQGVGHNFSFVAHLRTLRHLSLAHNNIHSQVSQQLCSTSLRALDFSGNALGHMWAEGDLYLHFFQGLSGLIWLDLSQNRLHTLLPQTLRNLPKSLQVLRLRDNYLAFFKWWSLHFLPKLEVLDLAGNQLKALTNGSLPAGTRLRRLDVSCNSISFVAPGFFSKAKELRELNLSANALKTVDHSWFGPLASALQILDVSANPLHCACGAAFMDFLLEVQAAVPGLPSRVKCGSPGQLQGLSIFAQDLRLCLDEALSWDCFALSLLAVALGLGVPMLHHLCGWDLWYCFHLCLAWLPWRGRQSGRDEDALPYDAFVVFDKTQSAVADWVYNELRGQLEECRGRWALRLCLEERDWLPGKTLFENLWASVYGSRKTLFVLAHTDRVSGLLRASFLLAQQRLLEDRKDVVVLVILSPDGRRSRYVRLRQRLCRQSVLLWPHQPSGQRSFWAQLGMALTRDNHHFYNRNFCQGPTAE

[5] = system: PBMC; assay: Immunomodulatory activity in human PBMCs assessed as increase in PMA/ionomycin-induced IL-1beta release at 20 uM incubated for 18 hrs by multiplexed cytokine assay; type: functional, cell-based; in short: as §2
[6] = system: PBMC; assay: Cytotoxicity against human PBMCs assessed as residual metabolic activity at 20 uM in presence of PMA and ionomycin after 18 hrs by MTS assay; type: ADME, cell-based
In short: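 Human PBMC (1 × 10^6 cells/mL, triplicate) given 20 μM compound together with PMA 3.33 ng/mL and ionomycin 500 nM for 18 h. MTS metabolic activity compared with the PMA/ionomycin-only control.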

[7] = Cytotoxicity against human PBMCs assessed as residual metabolic activity at 20 uM after 18 hrs by MTS assay; type: ADME, cell-based, PBMC; conditions: read-out: Activity
In short: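 Ficoll-isolated human PBMC, 1 × 10^6 cells/mL in supplemented RPMI 1640 with 10% FBS, exposed 18 h to 20 μM compound (DMSO ≤0.1% final) in triplicate. Metabolic activity read by MTS (CellTiter 96 AQueous One) and expressed relative to vehicle-treated control.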

[8] = target: Nucleotide-binding oligomerization domain-containing protein 2 (Homo sapiens) (UniProt Q9HC29); assay: Agonist activity at human Nod2 expressed in HEK293-blue cells assessed as increase in NF-kappaB transcriptional activity at 20 uM incubated for 18 hrs using quanti blue assay based SEAP reporter gene assay; type: functional, cell-based
Sequence of Nucleotide-binding oligomerization domain-containing protein 2 (Homo sapiens) (Q9HC29 whole entry, the tested form may be a part): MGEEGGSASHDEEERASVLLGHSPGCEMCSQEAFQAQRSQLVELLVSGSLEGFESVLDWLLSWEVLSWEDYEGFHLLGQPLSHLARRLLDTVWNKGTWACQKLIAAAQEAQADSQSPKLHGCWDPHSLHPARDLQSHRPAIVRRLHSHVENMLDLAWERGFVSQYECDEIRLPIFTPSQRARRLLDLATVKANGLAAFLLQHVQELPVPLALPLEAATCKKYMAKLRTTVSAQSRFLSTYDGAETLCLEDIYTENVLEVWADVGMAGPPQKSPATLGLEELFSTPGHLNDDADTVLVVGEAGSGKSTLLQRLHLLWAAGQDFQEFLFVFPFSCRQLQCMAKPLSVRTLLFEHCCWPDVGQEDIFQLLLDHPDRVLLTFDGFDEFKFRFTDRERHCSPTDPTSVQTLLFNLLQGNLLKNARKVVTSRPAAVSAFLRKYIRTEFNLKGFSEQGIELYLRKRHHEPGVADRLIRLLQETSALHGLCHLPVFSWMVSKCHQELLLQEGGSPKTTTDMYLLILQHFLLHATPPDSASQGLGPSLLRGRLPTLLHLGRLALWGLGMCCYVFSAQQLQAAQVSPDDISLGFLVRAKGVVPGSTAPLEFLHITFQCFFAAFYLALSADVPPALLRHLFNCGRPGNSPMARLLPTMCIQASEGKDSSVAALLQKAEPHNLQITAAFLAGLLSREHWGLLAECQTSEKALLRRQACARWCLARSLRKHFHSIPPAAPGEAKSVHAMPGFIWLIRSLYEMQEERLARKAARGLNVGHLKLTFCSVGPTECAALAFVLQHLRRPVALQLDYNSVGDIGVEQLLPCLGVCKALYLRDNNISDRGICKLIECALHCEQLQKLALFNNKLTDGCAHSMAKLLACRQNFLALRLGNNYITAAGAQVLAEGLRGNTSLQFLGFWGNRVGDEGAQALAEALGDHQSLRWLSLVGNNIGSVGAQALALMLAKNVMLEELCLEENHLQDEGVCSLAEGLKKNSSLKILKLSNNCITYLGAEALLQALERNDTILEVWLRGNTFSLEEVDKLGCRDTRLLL
In short: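 HEK-Blue Nod2 cells (HEK293 stably coexpressing human Nod2 and NF-κB-inducible SEAP) at 1 × 10^6 cells/mL, treated 18 h with 20 μM compound. Supernatant SEAP measured with QUANTI-Blue, 3 h at 37 °C, absorbance 640 nm. Duplicates in three independent experiments, compared with untreated cells.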

Compound | Activity [1] | Activity [4] | Activity [8] | Activity [2] | Activity [3] | Activity [5] | Activity [6] | viability at 18 h, 20 µM [7] [%]
CCOC(=O)CC[C@@H](NC(=O)[C@H](C)NC(=O)COCCN1C(=O)c2ccccc2S1(=O)=O)C(=O)OCC | inactive | inactive |  | inactive | inactive | inactive | Non-toxic | ≥ 90
CCOC(=O)CC[C@@H](NC(=O)[C@H](C)NC(=O)COCCN1C(=O)c2ccccc2S1(=O)=O)C(N)=O | inactive | inactive | inactive | inactive | inactive | inactive | Non-toxic | ≥ 90
CCOC(=O)CC[C@@H](NC(=O)[C@H](C)NC(=O)CCCCN1C(=O)c2ccccc2S1(=O)=O)C(=O)OCC | inactive | inactive |  | inactive | inactive | inactive | Non-toxic | ≥ 90
CCOC(=O)CC[C@@H](NC(=O)[C@H](C)NC(=O)CCCCN1C(=O)c2ccccc2S1(=O)=O)C(N)=O | inactive | inactive | inactive | inactive | inactive | inactive | Non-toxic | ≥ 90
CCCCOC(=O)[C@@H](CCC(N)=O)NC(=O)[C@H](C)NC(=O)[C@@H](C)O[C@H]1[C@H](O)[C@@H](CO)OC(O)[C@@H]1NC(C)=O (stereo partly specified) [MURABUTIDE] | inactive | inactive | Active | inactive |  | Active | Non-toxic | ≥ 90

The next lines start with results.

Activity [1] | Activity [4] | Activity [8] | Compound | Activity [2] | Activity [3] | Activity [5] | Activity [6] | viability at 18 h, 20 µM [7] [%]
inactive | inactive | Active | CCOC(=O)CC[C@@H](NC(=O)[C@H](C)NC(=O)C1=C2c3ccccc3S(=O)(=O)N2CCC1)C(=O)OCC | inactive | Active | Active | Non-toxic | ≥ 90
inactive | inactive | Active | CCOC(=O)CC[C@@H](NC(=O)[C@H](C)NC(=O)CNC(=O)c1cc2ccccc2[nH]1)C(=O)OCC | inactive | Active | Active | Non-toxic | ≥ 90
inactive | inactive | inactive | CCOC(=O)CC[C@@H](NC(=O)[C@H](C)NC(=O)CNC(=O)c1cc2ccccc2[nH]1)C(N)=O | inactive | inactive | inactive | Non-toxic | ≥ 90
